Experimental data published in ChEMBL document CHEMBL1144326, “Exploring the active site of phenylethanolamine N-methyltransferase with 3-hydroxyethyl- and 3-hydroxypropyl-7-substituted-1,2,3,4-tetrahydroisoquinolines” (Bioorg Med Chem Lett, 2005).

These compounds were tested against T1, Alpha-2A adrenergic receptor (Homo sapiens, UniProt P08913) (assay: Binding affinity against human alpha 2A adrenergic receptor in CHO cells using [3H]RX-821002 as radioligand).
T1 sequence (P08913 whole entry): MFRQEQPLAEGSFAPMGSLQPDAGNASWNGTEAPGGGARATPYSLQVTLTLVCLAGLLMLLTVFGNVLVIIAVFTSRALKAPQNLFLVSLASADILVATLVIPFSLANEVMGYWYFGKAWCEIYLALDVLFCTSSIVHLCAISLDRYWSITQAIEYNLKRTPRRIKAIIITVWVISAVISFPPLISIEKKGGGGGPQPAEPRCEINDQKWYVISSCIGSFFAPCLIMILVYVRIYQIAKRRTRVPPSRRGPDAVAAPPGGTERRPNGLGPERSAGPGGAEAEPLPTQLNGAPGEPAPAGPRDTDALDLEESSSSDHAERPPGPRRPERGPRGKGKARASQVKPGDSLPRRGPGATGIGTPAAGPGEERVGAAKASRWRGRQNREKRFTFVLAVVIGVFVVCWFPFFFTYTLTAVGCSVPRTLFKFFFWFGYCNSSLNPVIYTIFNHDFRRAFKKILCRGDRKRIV
Assay type: cell-based
Procedure, shortened: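 Membranes from CHO cells stably transfected with human α2A-adrenoceptor; [³H]RX821002 at 0.2 nM as radioligand; nonspecific binding defined with (−)-norepinephrine; displacement of radioligand measured.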

In order of falling pKi:
1. Clc1ccc2c(c1Cl)CNCC2  6.52
2. CC1Cc2ccc([N+](=O)[O-])cc2CN1 (centres undefined)  4.84
3. FC(F)(F)C1Cc2ccc(Br)cc2CN1 (centres undefined)  4.35
4. O=[N+]([O-])c1ccc2c(c1)CNC(CO)C2 (centres undefined)  3.9
5. O=[N+]([O-])c1ccc2c(c1)CNC(C(F)F)C2 (centres undefined)  3.6
6. O=[N+]([O-])c1ccc2c(c1)CNC(C(F)(F)F)C2 (centres undefined)  3.4
7. NS(=O)(=O)c1ccc2c(c1)CNCC2  3.4
8. O=[N+]([O-])c1ccc2c(c1)CNCC2  3.2
9. O=[N+]([O-])c1ccc2c(c1)CNC(CF)C2 (centres undefined)  3.2

These compounds were tested against T2, Adrenergic receptor alpha-2 (Rattus norvegicus, UniProt P22086+P19328+P22909) (assay: Binding affinity against alpha 2 adrenergic receptor in rat cortex using [3H]clonidine as radioligand).
T2 sequence (P22086 whole entry): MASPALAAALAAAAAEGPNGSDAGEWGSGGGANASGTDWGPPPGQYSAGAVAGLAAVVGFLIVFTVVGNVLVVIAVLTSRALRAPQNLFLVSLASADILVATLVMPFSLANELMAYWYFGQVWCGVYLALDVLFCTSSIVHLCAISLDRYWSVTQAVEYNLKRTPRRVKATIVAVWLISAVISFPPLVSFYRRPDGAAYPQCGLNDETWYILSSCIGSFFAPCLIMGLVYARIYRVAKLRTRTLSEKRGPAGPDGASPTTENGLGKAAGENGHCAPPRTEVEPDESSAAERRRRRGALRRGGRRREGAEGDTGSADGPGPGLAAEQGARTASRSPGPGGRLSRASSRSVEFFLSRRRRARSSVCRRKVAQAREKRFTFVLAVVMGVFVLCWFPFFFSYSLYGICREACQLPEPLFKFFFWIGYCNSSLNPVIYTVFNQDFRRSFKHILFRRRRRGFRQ
T2 sequence (P19328 whole entry): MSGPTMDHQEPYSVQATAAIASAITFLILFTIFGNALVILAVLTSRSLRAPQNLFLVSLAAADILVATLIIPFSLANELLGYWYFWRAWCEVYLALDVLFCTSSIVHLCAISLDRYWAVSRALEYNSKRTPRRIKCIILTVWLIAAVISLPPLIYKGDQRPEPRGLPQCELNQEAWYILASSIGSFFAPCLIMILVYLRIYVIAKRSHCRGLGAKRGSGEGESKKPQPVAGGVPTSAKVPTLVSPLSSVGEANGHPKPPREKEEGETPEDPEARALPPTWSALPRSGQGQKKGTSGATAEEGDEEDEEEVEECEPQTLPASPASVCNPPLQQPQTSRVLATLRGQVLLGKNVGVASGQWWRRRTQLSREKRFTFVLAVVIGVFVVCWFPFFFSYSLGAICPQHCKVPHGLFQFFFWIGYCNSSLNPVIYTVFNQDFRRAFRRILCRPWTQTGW
T2 sequence (P22909 whole entry): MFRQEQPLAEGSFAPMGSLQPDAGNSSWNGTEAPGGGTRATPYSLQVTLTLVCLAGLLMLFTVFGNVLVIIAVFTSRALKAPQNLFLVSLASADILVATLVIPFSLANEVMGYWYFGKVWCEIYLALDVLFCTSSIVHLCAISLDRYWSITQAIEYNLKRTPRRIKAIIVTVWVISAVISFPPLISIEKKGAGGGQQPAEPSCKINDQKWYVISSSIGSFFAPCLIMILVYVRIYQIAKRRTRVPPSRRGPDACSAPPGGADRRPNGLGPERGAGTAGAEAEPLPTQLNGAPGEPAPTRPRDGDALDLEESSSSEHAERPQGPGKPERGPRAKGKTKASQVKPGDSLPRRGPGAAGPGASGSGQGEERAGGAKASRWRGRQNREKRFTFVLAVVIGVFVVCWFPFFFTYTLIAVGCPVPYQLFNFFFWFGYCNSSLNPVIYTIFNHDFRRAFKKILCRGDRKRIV
Assay type: tissue-based

In order of rising Ki:
1. OCC1Cc2ccc(Br)cc2CN1 (centres undefined)  1 µM
2. OCCC1Cc2ccc(Br)cc2CN1 (centres undefined)  1.3 µM
3. OCCCC1Cc2ccc(Br)cc2CN1 (centres undefined)  4.8 µM
4. O=[N+]([O-])c1ccc2c(c1)CNC(CCO)C2 (centres undefined)  46 µM
5. O=[N+]([O-])c1ccc2c(c1)CNC(CCCO)C2 (centres undefined)  59 µM
